The record followed here is ChEMBL document CHEMBL2424556, “Hybrid benzofuran-bisindole derivatives: new prototypes with promising anti-hyperlipidemic activities” (2013).

A short description of test [1]: Antioxidant activity assessed as inhibition of microsomal lipid peroxidation at 200 ug/mL by spectrophotometric analysis relative to control. Format: functional.
Test [2] is described as follows: Antioxidant activity assessed as inhibition of hydroxyl radical generation at 200 ug/mL after 90 mins by spectrophotometric analysis relative to control. Format: functional. In a few lines:
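Hydroxyl radicals were generated non-enzymically from deoxyribose (2.8 mM), FeSO4 (2 mM), sodium ascorbate (2.0 mM) and H2O2 (2.8 mM) in KH2PO4 buffer pH 7.4, 2.5 mL final, with or without agent at 200 µg/ml, for 90 min at 37 °C. MDA was read spectrophotometrically by the thiobarbituric acid method against reference samples and reagent blanks.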

For test [3], the system named is Rattus norvegicus. Kind of test: Antihyperlipidemic activity in po dosed Charles-Foster rat assessed as reversal of triton-induced increase in plasma total cholesterol level after 18 hrs. Format: functional, organism-based. In a few lines:
(§1)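 Male adult Charles Foster rats (200-225 g), 6 per group; triton WR-1339 400 mg/kg i.p. plus oral test agent in 0.2% gum acacia suspension, given together, diet withdrawn. After 18 h, retro-orbital EDTA blood was centrifuged 2500 g, 4 °C, 10 min; plasma was diluted 1:3 in saline and TC, PL and TG were assayed enzymatically (mg/dl). Mean ± SD; Student's t-test.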

Test [4] deals with Rattus norvegicus. The test can be described thus: Antihyperlipidemic activity in Charles-Foster rat assessed as reversal of triton-induced increase in plasma total cholesterol level at 100 mg/kg, po after 18 hrs relative to control. Format: functional. A digest of the protocol: as §1
Test [5] has as its system Rattus norvegicus. Kind of test: Antihyperlipidemic activity in Charles-Foster rat assessed as reversal of triton-induced increase in plasma total cholesterol level at 50 mg/kg, po after 18 hrs relative to triton-treated control. Format: functional. In a few lines:
(§2)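 Dose-response in triton WR-1339 (400 mg/kg i.p.) hyperlipidemic male Charles Foster rats given oral agent at 50, 100 or 150 mg/kg in gum acacia suspension for 18 h, 6 rats/group. Plasma TC, PL and TG were measured enzymatically. Pooled data as mean ± SD; triton versus triton-plus-agent groups compared by t-test.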

The nature of test [6]: Antioxidant activity assessed as inhibition of superoxide anion generation at 200 ug/mL after 30 mins by NBT reduction assay relative to control. Format: functional. A digest of the protocol: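 Superoxide was generated by xanthine, xanthine oxidase (0.04 U) and nitroblue tetrazolium in 100 mM phosphate buffer pH 8.2, with or without agent at 200 µg/ml, for 30 min at 37 °C. Stopped with glacial acetic acid; formazan read at 560 nm, and % inhibition derived using ε 7.2 × 10³ M⁻¹cm⁻¹.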

In test [7] the test system is Rattus norvegicus. Kind of test: Antihyperlipidemic activity in Charles-Foster rat assessed as reversal of triton-induced increase in plasma total cholesterol level at 100 mg/kg, po after 18 hrs relative to triton-treated control. Format: functional. A digest of the protocol: as §1
The test system of test [8] is Rattus norvegicus. The test can be described thus: Antihyperlipidemic activity in Charles-Foster rat assessed as reversal of triton-induced increase in plasma triglyceride level at 50 mg/kg, po after 18 hrs relative to triton-treated control. Format: functional. A digest of the protocol: as §2
Test [9] relates to Rattus norvegicus. Kind of test: Antihyperlipidemic activity in Charles-Foster rat assessed as reversal of triton-induced increase in VLDL level at 100 mg/kg, po after 18 hrs. Format: functional, organism-based. On the set-up: dose 100 mg/kg. A digest of the protocol: (§3)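 Triton WR-1339 (400 mg/kg i.p.) hyperlipidemic male Charles Foster rats dosed 100 mg/kg p.o. for 18 h, 6/group. Serum was fractionated into VLDL, LDL and HDL by polyanionic precipitation and lipoprotein cholesterol measured. Mean ± SD; Student's t-test against triton group.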

Test [10] relates to Rattus norvegicus. The test can be described thus: Antihyperlipidemic activity in Charles-Foster rat assessed as reversal of triton-induced increase in plasma phospholipid level at 100 mg/kg, po after 18 hrs relative to triton-treated control. Format: functional. In a few lines:
as §1

Test [11] relates to Rattus norvegicus. The test can be described thus: Antihyperlipidemic activity in po dosed Charles-Foster rat assessed as reversal of triton-induced increase in plasma phospholipid level after 18 hrs. Format: functional, organism-based. A digest of the protocol: as §1
Test [12] has as its system Rattus norvegicus. Kind of test: Antihyperlipidemic activity in Charles-Foster rat assessed as reversal of triton-induced increase in plasma triglyceride level at 100 mg/kg, po after 18 hrs relative to control. Format: functional. A digest of the protocol: as §1
The subject of test [13] is Rattus norvegicus. Kind of test: Antihyperlipidemic activity in Charles-Foster rat assessed as reversal of triton-induced decrease in HDL level at 100 mg/kg, po after 18 hrs. Format: functional, organism-based. On the set-up: dose 100 mg/kg. In a few lines:
as §3

Test [14] deals with Rattus norvegicus. Kind of test: Antihyperlipidemic activity in Charles-Foster rat assessed as reversal of triton-induced increase in plasma total cholesterol level at 150 mg/kg, po after 18 hrs relative to triton-treated control. Format: functional. A digest of the protocol:
as §2

Test [15] deals with Rattus norvegicus. Kind of test: Antihyperlipidemic activity in Charles-Foster rat assessed as reversal of triton-induced increase in plasma triglyceride level at 100 mg/kg, po after 18 hrs relative to triton-treated control. Format: functional. A digest of the protocol:
as §1

The test system of test [16] is Rattus norvegicus. Kind of test: Antihyperlipidemic activity in Charles-Foster rat assessed as reversal of triton-induced increase in LDL level at 100 mg/kg, po after 18 hrs. Format: functional, organism-based. On the set-up: dose 100 mg/kg. A digest of the protocol:
as §3

Test [17] deals with Rattus norvegicus. The test can be described thus: Antihyperlipidemic activity in Charles-Foster rat assessed as reversal of triton-induced increase in plasma phospholipid level at 100 mg/kg, po after 18 hrs relative to control. Format: functional. In a few lines: as §1
In test [18] the test system is Rattus norvegicus. The test can be described thus: Antihyperlipidemic activity in Charles-Foster rat assessed as post heparin lipolytic activity at 100 mg/kg, po after 18 hrs by spectrophotometric analysis relative to control. Format: functional. In a few lines: (§4)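 Male adult Charles Foster rats (200-225 g), 6 per group. Triton WR-1339 400 mg/kg i.p.; test agent 100 mg/kg p.o. as gum acacia (0.2% w/v) suspension in water, given simultaneously, diet withdrawn; vehicle to control and triton groups. At 18 h under thiopentone (50 mg/kg), retro-orbital blood collected into EDTA and plasma separated. Post-heparin lipolytic activity read spectrophotometrically as nmol free fatty acid/h/ml plasma; mean ± SD; Student's t-test.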

In test [19] the test system is Rattus norvegicus. The test can be described thus: Antihyperlipidemic activity in triton-induced Charles-Foster rat assessed as increase in plasma lecithin cholesterol acyltransferase activity at 100 mg/kg, po after 18 hrs by colorimetric assay. Format: functional, organism-based. On the set-up: dose 100 mg/kg.
Test [20] relates to Rattus norvegicus. Kind of test: Antihyperlipidemic activity in Charles-Foster rat assessed as reversal of triton-induced increase in plasma phospholipid level at 50 mg/kg, po after 18 hrs relative to triton-treated control. Format: functional. A digest of the protocol: as §2
Test [21] has as its system Rattus norvegicus. The test can be described thus: Antihyperlipidemic activity in Charles-Foster rat assessed as post heparin lipolytic activity at 100 mg/kg, po after 18 hrs by spectrophotometric analysis relative to triton-treated control. Format: functional. In a few lines:
as §4

Test [22] concerns Rattus norvegicus. Kind of test: Antihyperlipidemic activity in po dosed Charles-Foster rat assessed as reversal of triton-induced increase in plasma triglyceride level after 18 hrs. Format: functional, organism-based. A digest of the protocol: as §1
Test [23] concerns Rattus norvegicus. The test can be described thus: Antihyperlipidemic activity in Charles-Foster rat assessed as reversal of triton-induced increase in plasma phospholipid level at 150 mg/kg, po after 18 hrs relative to triton-treated control. Format: functional. In a few lines: as §2
Test [24] relates to Rattus norvegicus. The test can be described thus: Antihyperlipidemic activity in Charles-Foster rat assessed as reversal of triton-induced increase in plasma triglyceride level at 150 mg/kg, po after 18 hrs relative to triton-treated control. Format: functional. In a few lines:
as §2

The source made the active and inactive calls. The calls are words filed in the database; no cut-off is given here.

A word on the inhibition: it is the change of the read-out against control, counted positive when it falls.

On to `Cc1c(C)c2c(c(C)c1O)CC[C@@](C)(CCC[C@H](C)CCC[C@H](C)CCCC(C)C)O2`, for which the inhibition in test [1] amounted to 52%; in test [2], 49%.
Regarding `CCc1cc(C(c2c[nH]c3ccc(OC)cc23)c2c[nH]c3ccc(OC)cc23)cc2cc(C(=O)c3ccc(OC)cc3)oc12`, the Activity entry in the test with Rattus norvegicus [3] was “Dose-dependent effect”; in the test on Rattus norvegicus [4], 132.63 mg/dL; with Rattus norvegicus [5], -22%; in the test with Rattus norvegicus [7], -28%; in the test on Rattus norvegicus [8] it was -20%; in the test on Rattus norvegicus [10], -29%. The Activity entry in the test on Rattus norvegicus [11] was “Dose-dependent effect”; in the test with Rattus norvegicus [12], 155.59 mg/dL; in the test with Rattus norvegicus [14], -29%; in the test with Rattus norvegicus [15] it was -28%; in the test on Rattus norvegicus [17], 146.88 mg/dL; in the test with Rattus norvegicus [18], 15.58 nmol/h/mL. The Activity in the test on Rattus norvegicus [20] is -20%; with Rattus norvegicus [21], 18%; in the test with Rattus norvegicus [22], “Dose-dependent effect”; in the test with Rattus norvegicus [23] it was -29%; in the test with Rattus norvegicus [24], -30%. For the same compound, the inhibition in [6] is 31%; in [1], 32%; in test [2], 27%. Moreover, the outcome with Rattus norvegicus [9], with Rattus norvegicus [13], in the test with Rattus norvegicus [16] and in the test on Rattus norvegicus [19] was Active.
Turning to `CCCc1cc(C(c2c[nH]c3ccc(OC)cc23)c2c[nH]c3ccc(OC)cc23)cc2cc(C(=O)c3ccc(OC)cc3)oc12`, the Activity was 139.99 mg/dL in the test on Rattus norvegicus [4]; -17% in the test on Rattus norvegicus [5]; -24% in the test on Rattus norvegicus [7]; -16% in the test with Rattus norvegicus [8]; -23% in the test on Rattus norvegicus [10]; 166.4 mg/dL with Rattus norvegicus [12]. The Activity was -24% in the test on Rattus norvegicus [14]; -23% with Rattus norvegicus [15]; 159.29 mg/dL in the test on Rattus norvegicus [17]; 15.32 nmol/h/mL in the test with Rattus norvegicus [18]; -18% in the test with Rattus norvegicus [20]; 16% in the test with Rattus norvegicus [21]. For the same compound, the Activity was -26% in the test with Rattus norvegicus [23] and -24% in the test with Rattus norvegicus [24]. The outcome in the test with Rattus norvegicus [9], in the test on Rattus norvegicus [13], in the test with Rattus norvegicus [16] and with Rattus norvegicus [19] was Active.
As to `Cc1ccc(C)c(OCCCC(C)(C)C(=O)O)c1` [GEMFIBROZIL], the Activity in the test on Rattus norvegicus [4] was 121.57 mg/dL; in the test with Rattus norvegicus [7], -34%; in the test with Rattus norvegicus [10], -35%; in the test with Rattus norvegicus [12], 142.63 mg/dL; in the test on Rattus norvegicus [15], -34%; with Rattus norvegicus [17], 134.47 mg/dL. The Activity amounted to 15.85 nmol/h/mL in the test on Rattus norvegicus [18] and 20% in the test with Rattus norvegicus [21]. In the test with Rattus norvegicus [19], the result was Active.
`COc1ccc(C(=O)c2cc3cc(C(c4c[nH]c5ccc(OC)cc45)c4c[nH]c5ccc(OC)cc45)cc(C(C)(C)C)c3o2)cc1`: the Activity in the test on Rattus norvegicus [4] was 139.99 mg/dL; with Rattus norvegicus [5], -20%; in the test on Rattus norvegicus [7], -24%; in the test with Rattus norvegicus [8], -21%; in the test with Rattus norvegicus [10] it was -23%; in the test with Rattus norvegicus [12] it was 166.4 mg/dL. Also, the Activity in the test on Rattus norvegicus [14] is -27%; in the test on Rattus norvegicus [15], -23%; in the test with Rattus norvegicus [17] it was 159.29 mg/dL; with Rattus norvegicus [18], 15.45 nmol/h/mL; in the test with Rattus norvegicus [20] it was -20%; in the test on Rattus norvegicus [21], 17%. The Activity is -23% in the test on Rattus norvegicus [23] and -24% in the test on Rattus norvegicus [24]. The outcome in the test on Rattus norvegicus [9], in the test with Rattus norvegicus [13], in the test with Rattus norvegicus [16] and in the test on Rattus norvegicus [19] was Active.
Regarding `OC[C@@H](O)[C@@H](O)[C@H](O)[C@H](O)CO`, the inhibition came to 52% in [1] and 49% in test [2].
Consider `Oc1ncnc2[nH]ncc12`, for which the inhibition in test [6] is 51%.
For the compound `COc1ccc(C(=O)c2cc3cc(C(c4c[nH]c5ccc(OC)cc45)c4c[nH]c5ccc(OC)cc45)cc(C)c3o2)cc1`, the Activity in the test with Rattus norvegicus [4] is 141.84 mg/dL; with Rattus norvegicus [5] it was -15%; in the test with Rattus norvegicus [7], -23%; with Rattus norvegicus [8], -16%; in the test with Rattus norvegicus [10] it was -23%; in the test with Rattus norvegicus [12] it was 164.24 mg/dL. Besides, the Activity is -25% with Rattus norvegicus [14]; -24% in the test on Rattus norvegicus [15]; 159.29 mg/dL in the test with Rattus norvegicus [17]; 15.32 nmol/h/mL with Rattus norvegicus [18]; -17% with Rattus norvegicus [20]; 16% with Rattus norvegicus [21]. Also, the Activity in the test with Rattus norvegicus [23] is given as -24%; in the test with Rattus norvegicus [24], -25%. Besides, the values for the inhibition in [6], in [1] and in [2] were 33%, 31% and 30%, respectively. Also, the result in the test with Rattus norvegicus [9], in the test with Rattus norvegicus [13], in the test with Rattus norvegicus [16] and in the test with Rattus norvegicus [19] was Active.
